Data from ChEMBL document CHEMBL4152324 (Eur J Med Chem, 2018).
Activity calls are given as the source filed them. The rule behind the calls is not given here.

Columns and labels:
[1] = molecular target: T1, NAD-dependent protein deacetylase sirtuin-2 (Homo sapiens, UniProt Q8IXJ6); test: Inhibition of recombinant His-tagged SIRT2 (56 to 356 residues) (unknown origin) expressed in Escherichia coli Transetta(DE3) using AcIQF as substrate preincubated for 30 mins followed by substrate and NAD+ addition measured after 2 hrs by fluorescence assay
T1 sequence (Q8IXJ6 whole entry): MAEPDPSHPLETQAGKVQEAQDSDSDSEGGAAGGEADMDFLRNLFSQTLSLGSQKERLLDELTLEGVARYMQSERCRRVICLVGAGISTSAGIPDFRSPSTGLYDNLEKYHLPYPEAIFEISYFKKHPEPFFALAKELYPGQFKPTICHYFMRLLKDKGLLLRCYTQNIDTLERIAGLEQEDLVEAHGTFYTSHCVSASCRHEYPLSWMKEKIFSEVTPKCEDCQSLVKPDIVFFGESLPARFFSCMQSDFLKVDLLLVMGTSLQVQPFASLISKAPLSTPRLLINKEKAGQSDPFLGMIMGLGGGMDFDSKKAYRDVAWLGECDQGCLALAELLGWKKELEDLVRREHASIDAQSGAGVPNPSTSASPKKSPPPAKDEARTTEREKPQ

NCI-H441 [2] = test: Induction of apoptosis in human NCI-H441 cells assessed as live cells at 30 uM after 48 hrs by Annexin V-FITC/propidium iodide staining based flow cytometry (reference value: 88.5%); assay type: functional
NCI-H441 [3] = test: Anti-invasive activity against human NCI-H441 cells after 48 hrs by crystal violet staining based transwell assay; assay type: functional, cell-based
Outline: (§1)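 H441 cells in serum-free RPMI1640 seeded at 5 × 10⁴/100 μL into Matrigel-precoated insert upper chambers, with DMSO vehicle or compound in serum-free medium above. Lower chambers held RPMI1640 complete medium. After 48 h, invaded cells fixed with methanol and stained with 0.05% crystal violet (w/v).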

NCI-H441 [4] = test: Antiproliferative activity against human NCI-H441 cells after 72 hrs by MTT assay; assay type: functional, cell-based; conditions: NCI-H441, 72 h
Outline: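 Cells in 96-well plates given DMSO vehicle or a range of compound concentrations for 72 h. MTT reagent (5 mg/mL stock) added, then 4 h at 37 °C. Formazan dissolved overnight in 20% acidified SDS (w/v), absorbance read at 570 nm. IC50 taken from the viability profile.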

NCI-H441 [5] = test: Anticlonogenic activity against human NCI-H441 cells at 3 to 30 uM after 2 weeks by crystal violet staining based assay; assay type: functional, cell-based
Outline: (§2)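 Cells seeded at 5,000 per well in six-well plates and exposed to DMSO vehicle or compound for 2 weeks, with agents replaced every 3 days. Cells then fixed with methanol and stained with 0.05% crystal violet (w/v).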

NCI-H441 [6] = test: Induction of apoptosis in human NCI-H441 cells assessed as late apoptotic cells at 30 uM after 48 hrs by Annexin V-FITC/propidium iodide staining based flow cytometry (reference value: 7.25%); assay type: functional
[7] = molecular target: T2, NAD-dependent protein deacetylase sirtuin-2 (Homo sapiens) (UniProt Q8IXJ6); test: Inhibition of SIRT2 in human NCI-H441 cells assessed as increase in acetylated alpha-tubulin level after 72 hrs by Western blot analysis; assay type: cell-based
T2 sequence (whole entry): T1 sequence (Q8IXJ6 whole entry)
Outline: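 H441 cells (ATCC, passaged <6 months after resuscitation) exposed to compound for 72 h. Whole-cell lysates separated by SDS-PAGE, transferred to PVDF and probed with anti-Ac-α-tubulin and anti-α-tubulin (1:1,000), then HRP secondaries (1:5,000) with ECL detection. Ac-α-tubulin normalized to α-tubulin, expressed relative to untreated control set to 1.0.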

NCI-H441 [8] = test: Antiproliferative activity against human NCI-H441 cells assessed as reduction in EdU incorporation at 30 uM after 48 hrs by DAPI staining based fluorescence microscopic method; assay type: functional, cell-based
Outline: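 Cells in 96-well plates treated with DMSO vehicle or compound (30 μM) for 48 h. Proliferation measured by EdU incorporation kit per manufacturer. EdU and DAPI nuclear fluorescence imaged on a high-content reader.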

NCI-H441 [9] = test: Induction of apoptosis in human NCI-H441 cells assessed as necrotic cells at 30 uM after 48 hrs by Annexin V-FITC/propidium iodide staining based flow cytometry (reference value: 1.79%); assay type: functional
NCI-H441 [10] = test: Antimigratory activity against human NCI-H441 cells assessed as reduction in wound closure at 10 to 30 uM after 24 hrs by light microscopic method; assay type: functional, cell-based
Outline: (§3)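 Confluent monolayers in 12-well plates were scratched with a sterile pipette tip, then treated with DMSO vehicle or compound for 24 h. Wounds photographed by digital camera on a light microscope.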

NCI-H441 [11] = test: Induction of apoptosis in human NCI-H441 cells assessed as early apoptotic cells at 30 uM after 48 hrs by Annexin V-FITC/propidium iodide staining based flow cytometry (reference value: 2.47%); assay type: functional
NCI-H441 [12] = test: Anticlonogenic activity against human NCI-H441 cells at 10 to 30 uM after 2 weeks by crystal violet staining based assay; assay type: functional, cell-based; outline: as §2
NCI-H441 [13] = test: Anti-invasive activity against human NCI-H441 cells at 30 uM after 48 hrs by crystal violet staining based transwell assay; assay type: functional, cell-based; outline: as §1
NCI-H441 [14] = test: Antimigratory activity against human NCI-H441 cells assessed as reduction in wound closure at 30 uM after 24 hrs by light microscopic method; assay type: functional, cell-based; outline: as §3

Structure (SMILES): CC(C)n1cnc(SCC(=O)Nc2cccc(COc3ccc(NC(=O)c4cccs4)cc3)c2)n1
- IC50 ([1]; read-out: IC50): 142 µM

Structure (SMILES): Cc1cc(C)nc(SCC(=O)Nc2cccc(COc3ccc(NC(=O)c4ccco4)cc3)c2)n1
- IC50 ([1]; read-out: IC50): 3.1 µM

Structure (SMILES): Cc1cc(C)nc(SCC(=O)Nc2cccc(COc3ccccc3)c2)n1
- IC50 ([1]; read-out: IC50): 25.9 µM
- IC50 ([1]; read-out: pIC50 (converted)): 26.3 µM

Structure (SMILES): CNC(=S)NCCCC(=O)Nc1ccc(OCc2cccc(NC(=O)CSc3nc(C)cc(C)n3)c2)cc1
- IC50 ([1]; read-out: IC50): 9.56 µM

Structure (SMILES): CC(=O)NCC(=O)Nc1ccc(OCc2cccc(NC(=O)CSc3nc(C)cc(C)n3)c2)cc1
- IC50 ([1]; read-out: IC50): > 300 µM

Structure (SMILES): Cn1cc(C(=O)Nc2ccc(OCc3cccc(NC(=O)COc4cccc5ccccc45)c3)cc2)cn1
- IC50 ([1]; read-out: IC50): > 300 µM

Structure (SMILES): Cc1cc(C)nc(SCC(=O)Nc2cccc(COc3ccc(NC(=O)C4CCCN4)cc3)c2)n1 (centres undefined)
- IC50 ([1]; read-out: IC50): 41.3 µM

Structure (SMILES): Cc1cc(C)nc(SCC(=O)Nc2cccc(COc3cccc(NC(=O)C4CCOCC4)c3)c2)n1
- IC50 ([1]; read-out: IC50): 169 µM

Structure (SMILES): Cc1cc(C)nc(SCC(=O)Nc2cccc(COc3ccc(NC(=O)C4CCOCC4)cc3)c2)n1
- IC50 ([1]; read-out: IC50): 1.32 µM

Structure (SMILES): O=C(CSc1nnc2ccccn12)Nc1cccc(COc2ccc(NC(=O)c3cccs3)cc2)c1
- IC50 ([1]; read-out: IC50): > 300 µM

Structure (SMILES): Cc1cc(C)nc(SCC(=O)Nc2cccc(COc3cccc(NC(=O)c4ccccn4)c3)c2)n1
- IC50 ([1]; read-out: IC50): > 300 µM

Structure (SMILES): Cc1cc(C)nc(SCC(=O)Nc2cccc(COc3ccc(NC(=O)c4cccs4)cc3)c2)n1
- IC50 ([1]; read-out: IC50): 3.41 µM

Structure (SMILES): Cc1cc(C)nc(SCC(=O)Nc2cccc(COc3ccc(NC(=O)c4cnn(C)c4)cc3)c2)n1
- Activity (NCI-H441 [2]): 87.8%
- IC50 ([1]; read-out: IC50): 0.815 µM
- Activity (NCI-H441 [3]): Dose-dependent effect
- IC50 (NCI-H441 [4]): 3.93 µM
- Activity (NCI-H441 [5]): Active
- Activity (NCI-H441 [6]): 7.22%
- inhibition [7]: Dose-dependent effect
- Activity (NCI-H441 [8]): Active
- Activity (NCI-H441 [9]): 2.26%
- Activity (NCI-H441 [10]): Active
- Activity (NCI-H441 [11]): 2.69%

Structure (SMILES): Cc1cc(C)nc(SCC(=O)Nc2cccc(COc3cccc(NC(=O)C4CCCN4)c3)c2)n1 (centres undefined)
- IC50 ([1]; read-out: IC50): 142 µM

Structure (SMILES): O=C(COc1cccc2ccccc12)Nc1cccc(COc2ccc(NC(=O)c3cccs3)cc2)c1
- IC50 ([1]; read-out: IC50): > 300 µM

Structure (SMILES): Cc1cc(C)nc(SCC(=O)Nc2cccc(COc3ccc(NC(=O)CCCN)cc3)c2)n1
- IC50 ([1]; read-out: IC50): 70.6 µM

Structure (SMILES): Cc1cc(C)nc(SCC(=O)Nc2cccc(COc3ccc(NC(=O)CCCNC(=O)OC(C)(C)C)cc3)c2)n1
- IC50 ([1]; read-out: IC50): > 300 µM

Structure (SMILES): Cn1cc(C(=O)Nc2ccc(OCc3cccc(NC(=O)CSc4nnc5ccccn45)c3)cc2)cn1
- IC50 ([1]; read-out: IC50): > 300 µM

Structure (SMILES): Cc1cc(C)nc(SCC(=O)Nc2cccc(COc3ccc(NC(=O)CCN[C@@H]4CCCC[C@H]4O)cc3)c2)n1
- IC50 ([1]; read-out: IC50): > 300 µM

Structure (SMILES): Cc1cc(C)nc(SCC(=O)Nc2cccc(COc3ccc(NC(=O)OC(C)(C)C)cc3)c2)n1
- IC50 ([1]; read-out: IC50): 100 µM

Structure (SMILES): C/C=C/C(=O)Nc1ccc(OCc2cccc(NC(=O)CSc3nc(C)cc(C)n3)c2)cc1
- IC50 ([1]; read-out: IC50): 89.3 µM

Structure (SMILES): COc1cccc(SCC(=O)Nc2cccc(COc3ccc(NC(=O)c4cccs4)cc3)c2)c1
- IC50 ([1]; read-out: IC50): > 300 µM

Structure (SMILES): CC(C)n1ncnc1SCC(=O)Nc1cccc(COc2ccc(NC(=O)c3cccs3)cc2)c1
- IC50 ([1]; read-out: IC50): 270 µM

Structure (SMILES): Cc1cc(C)nc(SCC(=O)Nc2cccc(COc3ccc(NC(=O)CNC(=O)OCc4ccccc4)cc3)c2)n1
- IC50 ([1]; read-out: IC50): > 300 µM

Structure (SMILES): Cc1cc(C)nc(SCC(=O)Nc2cccc(COc3ccc(NC(=O)CCNC(=O)OC(C)(C)C)cc3)c2)n1
- IC50 ([1]; read-out: IC50): 300 µM

Structure (SMILES): Cc1cc(C)nc(SCC(=O)Nc2cccc(COc3ccc(NC(=O)CCN)cc3)c2)n1
- IC50 ([1]; read-out: IC50): 300 µM

Structure (SMILES): Cc1cc(C)nc(SCC(=O)Nc2cccc(COc3ccc(NC(=O)c4ccccn4)cc3)c2)n1
- IC50 ([1]; read-out: IC50): 29.4 µM

Structure (SMILES): Cn1nnnc1SCC(=O)Nc1cccc(COc2ccc(NC(=O)c3cccs3)cc2)c1
- IC50 ([1]; read-out: IC50): 44.5 µM

Structure (SMILES): Cc1cccc(SCC(=O)Nc2cccc(COc3ccc(NC(=O)c4cccs4)cc3)c2)c1
- IC50 ([1]; read-out: IC50): > 300 µM

Structure (SMILES): Cc1cc(C)nc(SCC(=O)Nc2cccc(COc3ccc(NC(=O)C4CCCN4C(=O)OC(C)(C)C)cc3)c2)n1 (centres undefined)
- IC50 ([1]; read-out: IC50): 76.1 µM

Structure (SMILES): Cc1cc(C)nc(SCC(=O)Nc2cccc(COc3cccc(NC(=O)c4cccs4)c3)c2)n1
- IC50 ([1]; read-out: IC50): 128 µM

Structure (SMILES): Cc1cc(C)nc(SCC(=O)Nc2cccc(COc3cccc(NC(=O)C4CCCN4C(=O)OC(C)(C)C)c3)c2)n1 (centres undefined)
- IC50 ([1]; read-out: IC50): 15.2 µM

Structure (SMILES): CNC(=S)NCCC(=O)Nc1ccc(OCc2cccc(NC(=O)CSc3nc(C)cc(C)n3)c2)cc1
- IC50 ([1]; read-out: IC50): 11.7 µM

Structure (SMILES): Cc1cc(C)nc(SCC(=O)Nc2cccc(COc3cccc(NC(=O)c4cnn(C)c4)c3)c2)n1
- Activity (NCI-H441 [2]): 87.8%
- Activity (NCI-H441 [12]): inactive
- IC50 ([1]; read-out: IC50): 93.7 µM
- Activity (NCI-H441 [13]): inactive
- IC50 (NCI-H441 [4]): > 100 µM
- Activity (NCI-H441 [6]): 7.39%
- Activity (NCI-H441 [8]): inactive
- Activity (NCI-H441 [9]): 2.21%
- Activity (NCI-H441 [14]): inactive
- Activity (NCI-H441 [11]): 2.61%

Structure (SMILES): CCOCC(=O)Nc1ccc(OCc2cccc(NC(=O)CSc3nc(C)cc(C)n3)c2)cc1
- IC50 ([1]; read-out: IC50): 110 µM

Structure (SMILES): Cc1cc(C)nc(SCC(=O)Nc2cccc(COc3ccc(NC(=O)CCCN[C@@H]4CCCC[C@H]4O)cc3)c2)n1
- IC50 ([1]; read-out: IC50): 175 µM

Structure (SMILES): Cc1cc(C)nc(SCC(=O)Nc2cccc(COc3cccc(NC(=O)c4ccco4)c3)c2)n1
- IC50 ([1]; read-out: IC50): 123 µM

Structure (SMILES): O=C(CSc1nc[nH]n1)Nc1cccc(COc2ccc(NC(=O)c3cccs3)cc2)c1
- IC50 ([1]; read-out: IC50): > 300 µM

Structure (SMILES): Cc1cc(C)cc(OCC(=O)Nc2cccc(COc3ccc(NC(=O)c4cccs4)cc3)c2)c1
- IC50 ([1]; read-out: IC50): > 300 µM
